Bioassay records from PubChem BioAssay.
TCR CD3 inh = blocks the human TCR-CD3 interaction. TAMRA-labeled TCR probe fluorescence, biochemical. 360,000 compounds, 0.37% hits. inhibition, % at 9.4 µM; in the data active means inhibition above about 19%;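 further: recombinant mutant TCR 2C K166C tagged with TAMRA read by polarization; 0% = receptor in buffer alone and 100% = receptor with positive control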
SIAE inh = inhibitors of human sialic acid acetylesterase SIAE; inhibition, % at 9.66 µM; 370,000 compounds, 0.69% hits; Q9HAT2; SIAE FP-Rh probe binding, fluorescence polarization;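 active means inhibition above a cutoff: mean of compounds within the control limits plus 3 SD of those, cut at about 17% in these data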;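 further: 0% = plate median of compound wells and 100% = probe without SIAE protein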
mABHD4 FP = ABHD4 (mouse) inhibition, primary FP screen; 370,000 compounds, 0.54% hits; AID 720543; purified mABHD4, FP-Rh probe fluorescence polarization; Q8VD66; inhibition, % at 8.92 µM;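 active means inhibition exceeding the mean over every tested compound plus 3 SD, cut at about 30% in these data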;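 further: 0% = plate median of compound wells and 100% = S159A mutant with DMSO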
Target sequence (Q8VD66 whole entry, looked up): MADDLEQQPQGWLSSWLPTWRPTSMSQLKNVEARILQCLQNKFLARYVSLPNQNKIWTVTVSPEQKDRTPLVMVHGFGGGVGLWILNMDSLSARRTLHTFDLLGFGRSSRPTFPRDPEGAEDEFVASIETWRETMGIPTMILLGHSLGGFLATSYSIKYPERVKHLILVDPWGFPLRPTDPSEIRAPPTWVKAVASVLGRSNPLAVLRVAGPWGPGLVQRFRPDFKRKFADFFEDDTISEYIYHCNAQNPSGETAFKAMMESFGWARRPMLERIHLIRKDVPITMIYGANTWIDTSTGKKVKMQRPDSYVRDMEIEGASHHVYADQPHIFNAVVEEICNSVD
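system = mouse ABHD4 enzyme, wild type | medium = HEPES pH 7.0, NaCl, Pluronic buffer | also added = FP-Rh probe | incubation = Enzyme–compound pre-incubation 45 min, then probe 60 min, both 25 °C | technique = fluorescence polarization, excitation 525 nm, emission 598 nm, BODIPY TMR filters | controls = S159A mutant high control, sample median low control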
DDE Tn6 FP inh = DD(E)-Tn6 binding inhibition, primary FP screen | P02675 | Fibrin DD(E) TRITC-Tn6 fluorescence polarization displacement | inhibition, % at 8.3 µM | 370,000 compounds, 0.21% hits | AID 720509;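 active means inhibition above a per-campaign cutoff: mean of compounds within control limits plus 3 SD, cut at about 15% in these data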;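 further: 0% = median of all compound wells on the plate and 100% = blocking peptide control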
Tn7 DDE FP = DD(E)-Tn7 binding inhibition, primary FP screen | P02675 | FP displacement of FITC-Tn7 peptide from fibrin DD(E); 0% = median of compound wells per plate | inhibition, % at 8.3 µM | 370,000 compounds, 0.13% hits | AID 720508;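 active means inhibition above the mean of compounds falling within the control limits plus 3 SD of them, cut at about 14% in these data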;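 further: 0% = plate median of compound wells and 100% = 10 µM Aha-Tn7 peptide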
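System: human fibrin DD(E); quantity: Fibrin-DD(E) at 2 µM final; also added: fluorescent Tn7 probe at 0.1 µM; compound dosing: single nominal test concentration of 8.3 µM per compound; schedule: 10 min preincubation, 3 h with tracer, room temperature; detection: fluorescence polarization of the labelled Tn7 tracer; repeats: one replicate per compound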
HTRA1 inhibitor = inhibitors of human serine peptidase HTRA1; Q92743; recombinant HTRA1, FP-rhodamine activity-based probe, fluorescence polarization; inhibition, % at 5.96 µM; 340,000 compounds, 0.5% hits; in the data active means inhibition above about 36%;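 further: 0% = enzyme with DMSO and 100% = wells lacking enzyme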
DDE Tn7 confirm = DD(E)-Tn7 binding inhibition, FP confirmation; AID 720628; 460 compounds, 5% hits; FP displacement of TRITC-Tn7 peptide from DD(E); 0% set at plate's compound-well median; shares compounds with Tn7 DDE FP; inhibition, % at 8.3 µM;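 active means inhibition above the campaign cutoff, the mean of compounds within control limits plus 3 SD, cut at about 14% in these data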;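 further: 100% = median FP of high control wells holding Aha-Tn7 inhibitor peptide; displacers lower polarization since freed probe rises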
DDE Tn7 FP ctr = counter-screen for inhibitors of Tn7 peptide binding to fibrin DD(E); TRITC-Tn7 probe displacement, fluorescence polarization; inhibition, % at 8.3 µM; shares compounds with Tn7 DDE FP; 460 compounds, 3% hits;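 active means inhibition above the cutoff, the mean of compounds lying between the control bounds plus 3 SD of those compounds, cut at about 17% in these data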;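 further: 0% = median of compound sample wells and 100% = excess unlabeled Aha-Tn7 peptide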
Starred values were filed as active, the others as inactive. In the library only some 1.8% were active in any assay of this set; here they are far more common.

How did C/C(=N\NC(=O)CSCc1ccc(Cl)cc1)c1ccc2c(c1)OCCO2 do in these assays?
TCR CD3 inh: -5; SIAE inh: 6; mABHD4 FP: -6; DDE Tn6 FP inh: 3; Tn7 DDE FP: 14*; HTRA1 inhibitor: -16; DDE Tn7 confirm: 3; DDE Tn7 FP ctr: -2

Results for CCOC(=O)c1oc2cccc(O)c2c1CN(Cc1ccccc1)C(C)=O ?
TCR CD3 inh: 5; SIAE inh: 2; mABHD4 FP: -6; DDE Tn6 FP inh: 8; Tn7 DDE FP: 14*; HTRA1 inhibitor: -1; DDE Tn7 confirm: 7; DDE Tn7 FP ctr: -1

How did Cc1cc(=O)[nH]c(/N=C(\N)Nc2ccc3c(c2)OCCO3)n1 do in these assays?
TCR CD3 inh: 10; SIAE inh: 0; mABHD4 FP: -4; DDE Tn6 FP inh: 2; Tn7 DDE FP: -3; HTRA1 inhibitor: 2

How did CN1CCN(NC(=O)c2cn(-c3ccccc3)nc2-c2cccs2)CC1 do in these assays?
TCR CD3 inh: 2; SIAE inh: 5; mABHD4 FP: 1; DDE Tn6 FP inh: 15; Tn7 DDE FP: 6; HTRA1 inhibitor: 2

Results for CN1CCS/C1=C/C=C1\SC(=S)N(CC(=O)O)C1=O ?
TCR CD3 inh: 4; SIAE inh: 1; mABHD4 FP: -10; DDE Tn6 FP inh: 4; Tn7 DDE FP: -106; HTRA1 inhibitor: -5

Results for Cc1ccc2c(c1)[C@H]1[C@H](CO2)[C@H](c2ccccc2)[C@]2(C)C(=O)N(Cc3ccc(F)cc3)CC(=O)N12 ?
TCR CD3 inh: 0; SIAE inh: -6; mABHD4 FP: -11; DDE Tn6 FP inh: -6; Tn7 DDE FP: 27*; HTRA1 inhibitor: -30; DDE Tn7 confirm: 14*; DDE Tn7 FP ctr: 11

What do the screens show for `CCOc1ccc(C(C)=O)cc1CSc1nnc(-c2ccoc2C)n1N`?
TCR CD3 inh: 1; SIAE inh: -3; mABHD4 FP: 8; DDE Tn6 FP inh: 11; Tn7 DDE FP: 16*; HTRA1 inhibitor: 3; DDE Tn7 confirm: 9; DDE Tn7 FP ctr: 1

How did Cc1cc(CN2CCC(n3nccc3NC(=O)c3ccccc3C)CC2)n[nH]1 do in these assays?
TCR CD3 inh: -3; SIAE inh: 2; mABHD4 FP: 3; DDE Tn6 FP inh: 0; Tn7 DDE FP: -1; HTRA1 inhibitor: -3

How did CN(C)c1ccc(NC(=O)Nc2ccc3c(c2)c(=O)n(C)n3Cc2ccccc2)cc1 do in these assays?
TCR CD3 inh: 2; SIAE inh: 5; mABHD4 FP: 24; DDE Tn6 FP inh: -2; Tn7 DDE FP: 8

What do the screens show for `Cc1cc(C)n(-c2ccc(C(=O)O)cc2)n1`?
TCR CD3 inh: -12; SIAE inh: -9; mABHD4 FP: -7; DDE Tn6 FP inh: 9; Tn7 DDE FP: 14*; HTRA1 inhibitor: 5; DDE Tn7 confirm: 0; DDE Tn7 FP ctr: 0

How did CCN1C(=O)[C@H]2[C@@H](c3ccc(C)cc3)N3C(=O)N(c4ccc(OC)cc4)C(=O)[C@@]3(C)[C@H]2C1=O do in these assays?
TCR CD3 inh: 2; SIAE inh: -3; mABHD4 FP: 0; DDE Tn6 FP inh: 1; Tn7 DDE FP: 16*; HTRA1 inhibitor: 4; DDE Tn7 confirm: -7; DDE Tn7 FP ctr: -13

What do the screens show for `NS(=O)(=O)c1ccc(NC(=O)CSc2ncnc3ccccc23)cc1`?
TCR CD3 inh: 9; SIAE inh: 0; mABHD4 FP: 0; DDE Tn6 FP inh: 6; Tn7 DDE FP: 14*; HTRA1 inhibitor: -5; DDE Tn7 confirm: 1; DDE Tn7 FP ctr: 3

How did Cc1nc(SCC(=O)N2CCN(C(=O)c3ccco3)CC2)c2c(C)c(C)sc2n1 do in these assays?
TCR CD3 inh: 4; SIAE inh: 4; mABHD4 FP: -5; DDE Tn6 FP inh: -2; Tn7 DDE FP: -3; HTRA1 inhibitor: 0
